Blank lines part the entries; values can stand above or below the molecule they belong to. The source made the active and inactive calls. The calls are words filed in the database; no cut-off is given here.
Key:
Homo sapiens [1] = organism: Homo sapiens; test: Binding affinity to human STING 293Q mutant assessed as thermal stability by measuring melting temperature […] differential scanning fluorimetry (reference value: 46.25 degreeC); conditions: filed as activator
Outline: (§1)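 Thermal shift by DSF: 5 μM STING protein, 50 μM compound and 10× SYPRO Orange in 10 mM HEPES pH 7.5, 150 mM NaCl. Samples heated from 30 to 80 °C at 0.5 °C/min. Tm taken as the temperature of median fluorescence between onset and maximum; n = 3.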

[2] = target: T1, Stimulator of interferon genes protein (Homo sapiens, UniProt Q86WV6); test: Activation of human STING (139 to 379 residues) expressed in THP1-Blue ISG cells at 10 uM incubated for 24 hrs by quanti-blue SEAP reporter gene assay relative to control; assay type: cell-based; conditions: filed as activator
Outline: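 THP1-Blue-ISG cells (1 × 10⁵/well) treated for 24 h; single-concentration screen at 10 μM. SEAP ISG reporter in 20 μL supernatant read with QUANTI-Blue at 650 nm. Activation given as fold over control, averaging at least two experiments.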

Mus musculus = organism: Mus musculus; test: Binding affinity to mouse STING mR231 mutant assessed as thermal stability by measuring melting temperature […] differential scanning fluorimetry (reference value: 42 degreeC); conditions: filed as activator; outline: as §1
[3] = target: T1, Stimulator of interferon genes protein; test: Activation of STING in human THP1-Dual cells assessed as increase in IP-10 secretion at 0.01 to 10 uM measured after 24 hrs by ELISA; assay type: cell-based; conditions: filed as activator, dose 0.01-10 µM
Outline: (§2)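 THP1-Dual cells seeded at 10⁵ cells/well and treated for 24 h. Human IP-10 and IFN-β in supernatant quantified by ELISA kits. Concentration (pg/mL) derived from a standard curve.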

[4] = target: T1, Stimulator of interferon genes protein; test: Activation of STING in human THP1-Dual cells assessed as induction of NF-KB signaling at 0.005 to 10 uM measured after 24 hrs by Quanti-Blue reagent based assay; assay type: cell-based; conditions: filed as activator, dose 0.005-10 µM
Outline: (§3)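 THP1-Dual cells (1 × 10⁵/well) treated for 24 h. Supernatant (20 μL) incubated 1 h at 37 °C with QUANTI-Blue, then absorbance read at 650 nm. Fold change calculated relative to vehicle control.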

[5] = target: T1, Stimulator of interferon genes protein; test: Activation of STING in human THP1-Dual cells assessed as increase in TBK1/IRF3 phosphorylation measured after 4 hrs by Western blot analysis; assay type: cell-based; conditions: filed as activator, dose 3.3-30 µM
Outline: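 THP1-Dual cells (8 × 10⁵/well) treated at 3.3, 10 and 30 μM for 4 h, then lysed in SDS sample buffer and boiled. Lysates run on 10% SDS-PAGE and transferred to nitrocellulose. Blots probed for TBK1, phospho-TBK1 Ser172, IRF3, phospho-IRF3 Ser396 and GAPDH, with HRP secondaries and ECL detection.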

4T1 = test: Antitumor activity against mouse 4T1 cells […] in orthotopic BALB/c mouse assessed as tumor regression at 10 mg/kg, iv administered on day 1,4 and 7 post inoculation; assay type: functional, organism-based; conditions: time 7.0 day
Outline: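 BALB/c mice bearing orthotopic 4T1 tumors (5 × 10⁵ cells in the breast fat pad; n = 5) dosed iv at 10 mg/kg on days 1, 4 and 7 once tumors reached about 50–100 mm³. Tumor volume calculated as (a × b²)/2 and, with body weight, measured twice weekly.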

[6] = test system: Stimulator of interferon genes protein (Homo sapiens), Q86WV6 [UNDEFINED MUTATION]; test: Binding affinity to human STING R232 mutant assessed as thermal stability by measuring melting temperature […] differential scanning fluorimetry (reference value: 38.75 degreeC); conditions: filed as activator; outline: as §1
[7] = target: T1, Stimulator of interferon genes protein; test: Activation of STING in human THP1-Dual cells assessed as induction of ISG signaling at 0.005 to 10 uM measured after 24 hrs by Quanti-Blue reagent based assay; assay type: cell-based; conditions: filed as activator, dose 0.005-10 µM; outline: as §3
[8] = Solubility of the compound; assay type: physicochemical
[9] = target: T1, Stimulator of interferon genes protein; test: Activation of STING in human THP1-Dual cells assessed as increase in IFNbeta secretion at 10 uM measured after 24 hrs by ELISA; assay type: cell-based; conditions: filed as activator; outline: as §2
[10] = target: T2, Stimulator of interferon genes protein (Mus musculus) (UniProt Q3TBT3); test: Activation of mouse STING expressed in RAW-Lucia ISG cells at 50 uM incubated for 24 hrs by QUANTI-Luc luciferase reporter gene assay relative to control; conditions: filed as activator
T2 sequence (whole entry): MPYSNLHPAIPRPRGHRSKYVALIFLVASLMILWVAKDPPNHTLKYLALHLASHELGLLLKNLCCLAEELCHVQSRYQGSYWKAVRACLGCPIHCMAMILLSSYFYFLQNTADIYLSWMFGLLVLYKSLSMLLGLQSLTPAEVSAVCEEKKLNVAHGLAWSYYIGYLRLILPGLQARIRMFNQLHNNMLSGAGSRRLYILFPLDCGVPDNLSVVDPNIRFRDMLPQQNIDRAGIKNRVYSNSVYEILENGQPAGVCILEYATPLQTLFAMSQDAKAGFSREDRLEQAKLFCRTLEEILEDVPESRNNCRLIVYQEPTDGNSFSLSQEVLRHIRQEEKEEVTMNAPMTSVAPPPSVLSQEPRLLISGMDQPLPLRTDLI

Homo sapiens [11] = organism: Homo sapiens; test: Binding affinity to human STING H232 mutant assessed as thermal stability by measuring melting temperature […] differential scanning fluorimetry (reference value: 39.5 degreeC); conditions: filed as activator; outline: as §1
[12] = test system: Stimulator of interferon genes protein (Homo sapiens), Q86WV6 [R71H,G230A,R293Q]; test: Binding affinity to human STING HAQ mutant assessed as thermal stability by measuring melting temperature […] differential scanning fluorimetry (reference value: 37.25 degreeC); conditions: filed as activator; outline: as §1
CT26 = test: Antitumor activity against mouse CT26 cells inoculated in BALB/c mouse assessed as inhibition of tumor growth IT(Intratumoral) administered on day 1,4 and 7 post inoculation; conditions: time 7.0 day
[13] = Observed AUCinfinity in rat at 1 mg/kg, iv; assay type: ADME, organism-based; set-up: time infinity, route intravenous, dose 1 mg/kg; conditions: in vivo
[14] = AUClast in rat at 1 mg/kg, iv; assay type: ADME, organism-based; set-up: time 0 - last, route intravenous, dose 1 mg/kg; conditions: in vivo
[15] = Observed MRT infinity in rat at 1 mg/kg, iv; assay type: ADME, organism-based; conditions: in vivo
[16] = target: T3, Stimulator of interferon genes protein (Mus musculus, UniProt Q3TBT3); test: Activation of mouse STING expressed in RAW-Lucia ISG cells incubated for 24 hrs by secreted luciferase reporter gene assay
T3 sequence (Q3TBT3 whole entry): T2 sequence (whole entry)

[17] = Observed volume of distribution at steady state in rat at 1 mg/kg, iv; assay type: ADME, organism-based; conditions: in vivo, read-out: Vdss
[18] = Toxicity in orthotopic BALB/c mouse co-inoculated with mouse 4T1 […] cells assessed as weight loss at 10 mg/kg, iv administered on day 1,4 and 7 post inoculation; assay type: organism-based; conditions: in vivo, 168 h, time 7 day
Outline: (§4)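 BALB/c mice received 5 × 10⁵ 4T1 cells into the breast fat pad (orthotopic), with n = 5. Dosing began when tumours reached about 50−100 mm³: 10 mg/kg iv on days 1, 4 and 7, against a vehicle group. Body weight and tumour volume were recorded twice weekly, with tolerance and survival followed after each injection.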

[19] = Half life in rat at 1 mg/kg, iv; assay type: ADME, organism-based; conditions: in vivo
[20] = target: T1, Stimulator of interferon genes protein; test: Activation of human STING expressed in THP1-Dual cells incubated for 24 hrs by secreted luciferase reporter gene assay
[21] = target: T1, Stimulator of interferon genes protein; test: Binding affinity to 6His-tagged human STING measured after 3 hrs by HTRF assay
[22] = Observed clearance in rat at 1 mg/kg, iv; assay type: ADME, organism-based; conditions: in vivo
[23] = Toxicity in orthotopic BALB/c mouse co-inoculated with mouse 4T1 […] cells assessed as drug tolerance at 10 mg/kg, iv administered on day 1,4 and 7 post inoculation; assay type: organism-based; conditions: in vivo, 168 h, time 7 day; outline: as §4

T1 sequence (Q86WV6 whole entry, the tested form may be a part): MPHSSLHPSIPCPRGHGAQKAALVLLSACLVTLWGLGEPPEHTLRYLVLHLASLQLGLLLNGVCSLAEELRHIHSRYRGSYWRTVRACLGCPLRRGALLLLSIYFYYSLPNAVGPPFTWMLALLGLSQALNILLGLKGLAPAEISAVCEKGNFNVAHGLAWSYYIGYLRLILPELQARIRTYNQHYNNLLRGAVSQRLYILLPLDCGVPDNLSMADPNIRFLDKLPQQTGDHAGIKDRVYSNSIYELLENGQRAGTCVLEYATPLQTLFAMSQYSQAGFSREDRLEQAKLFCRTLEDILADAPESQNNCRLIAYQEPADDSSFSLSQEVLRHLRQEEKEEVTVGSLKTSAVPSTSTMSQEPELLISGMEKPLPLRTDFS
Chain of Stimulator of interferon genes protein (Homo sapiens), Q86WV6 [UNDEFINED MUTATION] (Q86WV6 whole entry, looked up, change not shown): as the sequence (Q86WV6 whole entry, the tested form may be a part) above
Chain of Stimulator of interferon genes protein (Homo sapiens), Q86WV6 [R71H,G230A,R293Q] (Q86WV6 whole entry R71H/G230A/R293Q): as the sequence (Q86WV6 whole entry, the tested form may be a part) above, with R71H, G230A, R293Q counted along it

- Tm (Homo sapiens [1]): 49 °C
- fold change (FC) [2]: 26
- Tm (Mus musculus): 55.5 °C
- Activity [3]: Active
- Activity [4]: Active
- Activity [5]: Dose-Dependent Effect
- Tm [6]: 48.5 °C
- Activity [7]: Active
- solubility [8]: 3230 µg/mL
- Activity [9]: Active
- fold change (FC) [10]: 8.11
- Tm (Homo sapiens [11]): 50.2 °C
- Tm [12]: 48.8 °C
Structure (SMILES): CCn1nc(C)cc1C(=O)/N=c1\[nH]c2cc(C(N)=O)cc(OC)c2n1C/C=C/Cn1/c(=N/C(=O)c2cc(C)nn2CC)[nH]c2cc(C(N)=O)cc(OCCCN3CCOCC3)c21.Cl.Cl.Cl
- Activity (4T1): Active

Structure (SMILES): Cc1ccc2c(=O)c3cccc(CC(=O)O)c3oc2c1C
- inhibition (CT26): Active

Structure (SMILES): CCn1nc(C)cc1C(=O)/N=c1\[nH]c2cc(-c3ncn[nH]3)cc(OC)c2n1C/C=C/Cn1/c(=N/C(=O)c2cc(C)nn2CC)[nH]c2cc(C(N)=O)cc(OCCCN3CCOCC3)c21
- AUC(0-inf) [13]: 705 ng·h/mL
- AUC(0-t) [14]: 678 ng·h/mL
- MRT inf [15]: 30.2 min
- EC50 [16]: 39500 nM
- Vd [17]: 0.722 L/kg
- Activity [18]: Toxic
- half-life [19]: 41.8 min
- EC50 [20]: 240 nM
- EC50 [21]: 6.2 nM
- clearance [22]: 23.9 mL/min/kg
- Activity [23]: Non-Toxic

From ChEMBL document CHEMBL4808161, “Structure-Activity Relationship Study of Amidobenzimidazole Analogues Leading to Potent and Systemically Administrable Stimulator of Interferon Gene (STING) Agonists” (J Med Chem, 2021)
